Data set [1] deals with Pseudomonas aeruginosa. Briefly: Antimicrobial activity against Pseudomonas aeruginosa ATCC 9027 assessed as growth inhibition after 24 hr by broth microdilution method. The format is functional. In a few lines: (§1)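 Broth microdilution. Oils prepared as […] in DMSO and diluted in the plates to 3.5–900 µL/mL. Inoculum 5×10^5 cfu/mL, checked by plating on PDA. Incubated aerobically for 24 h at 37 °C (C. albicans at 30 °C). MIC taken as the first well, in ascending order, with no pellet or turbidity. MBC (99.9% kill) from 25 µL subcultured on PDA overnight at 37 °C. Three repeats.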
(Broth dilution looks for growth in wells or tubes with falling amounts of substance.)

Data set [2] deals with Botrytis cinerea. Briefly: Antifungal activity against Botryotinia fuckeliana assessed as mycelial growth inhibition after 4 to 12 days. The format is functional, organism-based. In a few lines:
(§2)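 Mycelial plugs (6 mm, 10-day-old cultures) inoculated on PDA in Petri dishes; essential oil added at 450 and 900 µL/mL; dishes sealed with Parafilm and held in the dark at 22 °C. Control: PDA plus distilled water. Mean colony diameter measured at 4, 8 and 12 days; inhibition I = 100(C − T)/C. Plates without growth were transferred to plain PDA for 48 h to tell fungistatic from fungicidal.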

For data set [3], the system named is Escherichia coli. Briefly: Antimicrobial activity against Escherichia coli ATCC 8739 assessed as growth inhibition after 24 hr by broth microdilution method. In kind it is functional. In a few lines: as §1
For data set [4], the system named is Staphylococcus aureus. The experiment in a line: Antimicrobial activity against Staphylococcus aureus ATCC 6538 assessed as growth inhibition after 24 hr by broth microdilution method. The format is functional. In a few lines:
as §1

In data set [5] the test system is Rhizoctonia solani. Briefly: Antifungal activity against Rhizoctonia solani assessed as mycelial growth inhibition after 4 to 12 days. In kind it is functional, organism-based. The method in brief:
as §2

The subject of data set [6] is Fusarium culmorum. Briefly: Antifungal activity against Fusarium culmorum assessed as mycelial growth inhibition after 4 to 12 days. In kind it is functional, organism-based. In a few lines: as §2
Data set [7] deals with Fusarium graminearum. The experiment in a line: Antifungal activity against Fusarium graminearum assessed as mycelial growth inhibition after 4 to 12 days. The format is functional, organism-based. The method in brief:
(§3)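 Mycelial fragments (6 mm diameter, from 10-day cultures) were seeded on PDA in Petri dishes. Essential oil was added at 450 and 900 µL/mL, and plates were sealed and incubated in the dark at 22 °C. Controls received distilled water instead of oil. Mean diametric colony growth was read at 4, 8 and 12 days. Inhibition % = 100(C − T)/C, where C is the control diameter and T the oil-treated diameter.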

Data set [8] deals with Fusarium oxysporum f. sp. lycopersici. Briefly: Antifungal activity against Fusarium oxysporum f. sp. lycopersici assessed as mycelial growth inhibition after 4 to 12 days. The format is functional, organism-based. The method in brief:
as §2

Data set [9] relates to Staphylococcus epidermidis. Briefly: Antimicrobial activity against Staphylococcus epidermidis ATCC 12228 assessed as growth inhibition after 24 hr by broth microdilution method. In kind it is functional. In a few lines: as §1
Data set [10] deals with Candida albicans. The experiment in a line: Antimicrobial activity against Candida albicans ATCC 14053 assessed as growth inhibition after 24 hr by broth microdilution method. In kind it is functional. The method in brief: as §1
Data set [11] has as its system Fusarium graminearum. Briefly: Induction of growth of Fusarium graminearum after 4 to 12 days. The format is organism-based. Conditions: in vivo. In a few lines:
as §3

Calls of active or inactive are those of the source. The calls are words filed in the database; no cut-off is given here.

Turning to `CC12CCC(CC1=O)C2(C)C` (stereo not given) [CAMPHOR], the MIC in [1], in data set [3], in [4], in data set [9] and in data set [10] was more than 900 uL/ml in each case. The “growth inhibition (GI)” value in data set [2], in data set [5], in data set [6], in [7] and in [8] was “inactive” in each case. For the same compound, the Activity entry in data set [11] is listed as “Toxic”.

Turning to `C=C1[C@@H]2CC[C@@H](C2)C1(C)C` [(-)-CAMPHENE], the MIC in data set [1], in data set [3], in data set [4], in data set [9] and in data set [10] was more than 900 uL/ml throughout. In addition, the “growth inhibition (GI)” value in [2], in [5], in data set [6], in data set [7] and in [8] was “inactive” in each case. The Activity entry in [11] was “Toxic”.

`CC1=CCC2CC1C2(C)C` (stereo not drawn) [ALPHA-PINENE]: the MIC in [1], in data set [3], in data set [4], in [9] and in [10] was more than 900 uL/ml each time. Also, the “growth inhibition (GI)” value in data set [2], in [5], in [6], in data set [7] and in [8] was “inactive” each time. Further, in data set [11], the Activity result is on record as “Toxic”.

For the compound `CC1=CC(=O)[C@@H]2C[C@H]1C2(C)C` [VERBENONE], the MIC in data set [1], in data set [3], in data set [4], in data set [9] and in data set [10] was more than 900 uL/ml throughout. The “growth inhibition (GI)” value in data set [2], in data set [5], in data set [6], in data set [7] and in data set [8] was “inactive” in each case. In addition, the Activity entry in [11] was “Toxic”.

Regarding `CC1(C)C2CCC1(C)C(O)C2` (stereo not given) [BORNEOL], the MIC in [1], in data set [3], in [4], in [9] and in [10] was more than 900 uL/ml each time. In addition, the “growth inhibition (GI)” value in data set [2], in data set [5], in data set [6], in data set [7] and in data set [8] was “inactive” in each case. In [11], the Activity entry was “Toxic”.

The record behind these values is ChEMBL document CHEMBL3045403, “chemical composition, plant genetic differences, antimicrobial and antifungal activity investigation of the essential oil of Rosmarinus officinalis L” (J Agric Food Chem, 2004).
